Assay results: ChEMBL document CHEMBL1152806, “Discovery of a potent, selective, and orally efficacious pyrimidinooxazinyl bicyclooctaneacetic acid diacylglycerol acyltransferase-1 inhibitor” (J Med Chem, 2009)

Legend:
[1] = Half life in dog at 1 to 3 mg/kg, iv; type: ADME, organism-based, Canis lupus familiaris; parameters: dose 1-3 mg/kg, route intravenous; conditions: in vivo
[2] = Half life in marmosets at 1 to 3 mg/kg, iv; type: ADME, organism-based; parameters: dose 1-3 mg/kg, route intravenous; conditions: callitrichinae sp., in vivo
[3] = Apparent permeability from basolateral to apical side in MDCK cells at 10 uM; type: ADME, cell-based, Canis lupus familiaris; conditions: dog, read-out: permeability
In short: (§1)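 Cultured MDCK cells incubated with compound at 10 µM; apparent permeability (Papp, ×10^-6 cm/s) measured in both apical-to-basolateral and basolateral-to-apical directions.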

Rattus norvegicus [4] = assay: Reduction of plasma triacylglycerol excursion in 14 hrs fasted Han-Wistar rat at 0.3 mg/kg, po treated 2 hrs before bolus corn oil administration measured 1.5 hrs post corn oil challenge by oral lipid tolerance test relative to control; type: functional; parameters: scale not given: the % may be the effect or the level left
In short: (§2)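 Male Han-Wistar rats (~230 g) on chow diet were fasted 14 h and given compound by oral gavage, suspended in HPMC/Tween. A corn oil bolus (5 mL/kg) followed 2 h later. After 1.5 h, blood was drawn from the abdominal vena cava and plasma TAG measured colorimetrically (GPO-PAP). Result is % reduction versus vehicle-treated controls; n = 6.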

[5] = Lipophilicity, log D of the compound; type: physicochemical; conditions: octanol/water
[6] = Apparent permeability from apical to basolateral side in MDCK cells at 10 uM; type: ADME, cell-based, Canis lupus familiaris; conditions: dog, read-out: permeability; in short: as §1
[7] = target: T1, Diacylglycerol O-acyltransferase 2 (Homo sapiens) (UniProt Q96PD7); assay: Inhibition of human DGAT2 at 10 uM by liquid scintillography
T1 sequence (whole entry): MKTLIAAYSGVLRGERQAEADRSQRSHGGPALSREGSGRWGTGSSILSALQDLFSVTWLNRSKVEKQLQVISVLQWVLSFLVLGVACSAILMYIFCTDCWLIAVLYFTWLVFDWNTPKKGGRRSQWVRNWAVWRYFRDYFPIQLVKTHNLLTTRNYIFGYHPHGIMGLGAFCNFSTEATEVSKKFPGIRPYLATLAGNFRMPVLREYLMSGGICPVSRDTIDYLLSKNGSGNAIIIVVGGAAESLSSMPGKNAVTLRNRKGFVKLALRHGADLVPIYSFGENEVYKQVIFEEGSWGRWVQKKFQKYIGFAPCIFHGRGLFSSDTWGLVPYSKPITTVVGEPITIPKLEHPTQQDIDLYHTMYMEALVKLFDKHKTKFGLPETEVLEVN

[8] = target: T2, Diacylglycerol O-acyltransferase 1 (Rattus norvegicus, UniProt Q9ERM3); assay: Inhibition of rat microsomal DGAT1 by liquid scintillography
T2 sequence (Q9ERM3 whole entry): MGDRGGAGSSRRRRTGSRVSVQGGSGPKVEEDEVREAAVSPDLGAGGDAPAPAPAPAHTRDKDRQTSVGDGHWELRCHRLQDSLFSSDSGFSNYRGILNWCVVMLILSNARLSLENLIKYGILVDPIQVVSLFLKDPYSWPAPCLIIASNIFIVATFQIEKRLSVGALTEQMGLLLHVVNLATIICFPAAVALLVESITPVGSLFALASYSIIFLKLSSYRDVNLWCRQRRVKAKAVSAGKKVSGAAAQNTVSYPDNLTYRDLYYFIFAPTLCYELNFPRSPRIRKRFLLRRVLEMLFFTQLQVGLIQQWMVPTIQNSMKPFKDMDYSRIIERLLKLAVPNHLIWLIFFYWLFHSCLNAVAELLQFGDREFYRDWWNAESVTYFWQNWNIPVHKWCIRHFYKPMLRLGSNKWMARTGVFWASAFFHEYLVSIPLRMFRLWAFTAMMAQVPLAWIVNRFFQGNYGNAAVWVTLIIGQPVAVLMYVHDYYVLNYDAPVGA

[9] = Plasma clearance in dog at 1 to 3 mg/kg; type: ADME, organism-based, Canis lupus familiaris; parameters: dose 1-3 mg/kg
Rattus norvegicus [10] = assay: Reduction of adipose triacylglycerol synthesis in 14 hrs fasted Han-Wistar rat assessed as decrease in ratio of [3H]palmitic acid incorporation in to TAG and DAG at 8 mg/kg, po after 1.5 hrs relative to control; type: functional; parameters: scale not given: the % may be the effect or the level left
In short: (§3)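 Male Han-Wistar rats (~300 g) on chow diet were given compound by oral gavage, suspended in HPMC/Tween. At 1.5 h they were anaesthetised with inactin and a bolus of [3H]-palmitic acid was given via a jugular cannula. Epididymal fat was taken 20 min later, homogenised in duplicate with [14C]-oleic acid internal standard, and lipids separated by HPLC. Result is % reduction of the TAG/DAG label ratio versus vehicle; n = 10.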

[11] = Volume of distribution at steady state in rat at 1 to 3 mg/kg; type: ADME, organism-based; parameters: dose 1-3 mg/kg; conditions: in vivo, read-out: Vdss
[12] = Metabolic stability in dog assessed as urinary excretion of acyl glucuronide form after 2 hrs; type: ADME, Canis lupus familiaris, Urine
In short: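 Parent-related material excreted as acyl glucuronide measured in a 2 h urine sample collected after dosing in dog.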

HuTu80 = assay: Inhibition of triacylglycerol synthesis in human HuTu 80 cells after 30 mins; type: functional, cell-based; conditions: HuTu80, 0.5 h
In short: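 Confluent HuTu 80 cells in serum-free medium, preincubated 30 min with compound (0.1% DMSO final). Then given 0.12 mM sodium oleate plus 1 µCi/mL 14C-oleate complexed to 0.03 mM BSA. Cells solubilized in SDS and lipids extracted; 14C in triacylglycerol measured by normal-phase HPLC with radio-flow detection. Lowry protein determined.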

[13] = Volume of distribution at steady state in marmosets at 1 to 3 mg/kg; type: ADME, organism-based; parameters: dose 1-3 mg/kg; conditions: callitrichinae sp., in vivo; read-out: Vdss
CYP1A2 = target: T3, CYP1A2 (Homo sapiens, UniProt P05177); assay: Inhibition of CYP1A2 at 30 uM; type: ADME
T3 sequence (P05177 whole entry): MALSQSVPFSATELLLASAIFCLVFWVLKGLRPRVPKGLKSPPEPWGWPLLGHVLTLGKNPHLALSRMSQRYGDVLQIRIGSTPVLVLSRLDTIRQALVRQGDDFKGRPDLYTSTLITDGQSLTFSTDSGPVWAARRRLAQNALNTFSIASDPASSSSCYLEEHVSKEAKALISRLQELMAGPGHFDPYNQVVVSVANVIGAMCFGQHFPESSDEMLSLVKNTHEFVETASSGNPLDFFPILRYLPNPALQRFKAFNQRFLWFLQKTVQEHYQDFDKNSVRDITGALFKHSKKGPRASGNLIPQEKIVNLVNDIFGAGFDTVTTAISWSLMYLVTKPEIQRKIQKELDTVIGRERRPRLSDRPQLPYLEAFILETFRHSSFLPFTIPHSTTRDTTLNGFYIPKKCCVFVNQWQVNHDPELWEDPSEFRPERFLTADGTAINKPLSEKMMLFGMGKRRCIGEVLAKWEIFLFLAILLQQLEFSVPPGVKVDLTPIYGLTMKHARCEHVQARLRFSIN

[14] = Half life in marmosets at 1 to 3 mg/kg, po; type: ADME, organism-based; parameters: dose 1-3 mg/kg, route oral; conditions: callitrichinae sp., in vivo
[15] = Half life in rat at 1 to 3 mg/kg, po; type: ADME, organism-based; parameters: dose 1-3 mg/kg, route oral; conditions: in vivo
CYP3A4 = CYP3A4 (Homo sapiens, UniProt P08684); assay: Inhibition of CYP3A4 at 30 uM; type: ADME
CYP2C9 = CYP2C9 (Homo sapiens, UniProt P11712); assay: Inhibition of CYP2C9 at 30 uM; type: ADME
Hepatocyte = assay: Metabolic stability in human hepatocytes assessed as conversion to acyl glucuronide form after 2 hrs; type: ADME, cell-based
Rattus norvegicus [16] = assay: Reduction of plasma triacylglycerol excursion in 14 hrs fasted Han-Wistar rat at 1 mg/kg, po treated 2 hrs before bolus corn oil administration measured 1.5 hrs post corn oil challenge by oral lipid tolerance test relative to control; type: functional; parameters: scale not given: the % may be the effect or the level left; in short: as §2
CYP2D6 = CYP2D6 (Homo sapiens, UniProt P10635); assay: Inhibition of CYP2D6 at 30 uM; type: ADME
Rattus norvegicus [17] = assay: Reduction of adipose triacylglycerol synthesis in 14 hrs fasted Han-Wistar rat assessed as decrease in ratio of [3H]palmitic acid incorporation in to TAG and DAG at 3 mg/kg, po after 1.5 hrs relative to control; type: functional; parameters: scale not given: the % may be the effect or the level left; in short: as §3
[18] = Metabolic stability in marmosets alamethicin-activated microsomes assessed as conversion to acyl glucuronide form after 1 hr; type: ADME, Microsome; conditions: callitrichinae sp.

Chain of CYP2D6 (P10635 whole entry): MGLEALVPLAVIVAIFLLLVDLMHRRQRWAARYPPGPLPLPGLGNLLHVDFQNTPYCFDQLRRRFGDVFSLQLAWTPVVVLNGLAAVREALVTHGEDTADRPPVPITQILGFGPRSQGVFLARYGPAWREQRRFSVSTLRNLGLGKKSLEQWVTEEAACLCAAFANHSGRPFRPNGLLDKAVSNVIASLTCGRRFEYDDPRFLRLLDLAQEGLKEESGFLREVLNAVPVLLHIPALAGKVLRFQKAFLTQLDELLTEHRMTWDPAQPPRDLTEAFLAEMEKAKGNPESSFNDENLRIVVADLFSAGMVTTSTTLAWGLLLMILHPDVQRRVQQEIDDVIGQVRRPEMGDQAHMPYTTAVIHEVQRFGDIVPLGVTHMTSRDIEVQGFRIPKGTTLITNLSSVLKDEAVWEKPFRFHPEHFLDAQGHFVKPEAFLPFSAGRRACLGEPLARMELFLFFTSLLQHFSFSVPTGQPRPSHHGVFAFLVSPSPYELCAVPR
Chain of CYP2C9 (P11712 whole entry): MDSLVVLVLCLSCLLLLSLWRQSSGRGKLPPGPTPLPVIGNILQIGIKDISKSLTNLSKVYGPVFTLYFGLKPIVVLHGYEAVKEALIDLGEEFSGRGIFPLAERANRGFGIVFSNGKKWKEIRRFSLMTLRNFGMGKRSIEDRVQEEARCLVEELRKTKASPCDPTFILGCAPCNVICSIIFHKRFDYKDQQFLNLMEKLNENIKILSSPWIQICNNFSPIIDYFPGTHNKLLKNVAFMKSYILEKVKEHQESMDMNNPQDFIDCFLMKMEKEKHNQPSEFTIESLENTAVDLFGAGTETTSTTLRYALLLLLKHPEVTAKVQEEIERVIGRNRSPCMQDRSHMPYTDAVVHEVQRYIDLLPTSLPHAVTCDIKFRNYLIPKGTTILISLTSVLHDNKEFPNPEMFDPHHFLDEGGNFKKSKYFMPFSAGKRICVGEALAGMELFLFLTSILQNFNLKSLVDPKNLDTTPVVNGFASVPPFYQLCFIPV
Chain of CYP3A4 (P08684 whole entry): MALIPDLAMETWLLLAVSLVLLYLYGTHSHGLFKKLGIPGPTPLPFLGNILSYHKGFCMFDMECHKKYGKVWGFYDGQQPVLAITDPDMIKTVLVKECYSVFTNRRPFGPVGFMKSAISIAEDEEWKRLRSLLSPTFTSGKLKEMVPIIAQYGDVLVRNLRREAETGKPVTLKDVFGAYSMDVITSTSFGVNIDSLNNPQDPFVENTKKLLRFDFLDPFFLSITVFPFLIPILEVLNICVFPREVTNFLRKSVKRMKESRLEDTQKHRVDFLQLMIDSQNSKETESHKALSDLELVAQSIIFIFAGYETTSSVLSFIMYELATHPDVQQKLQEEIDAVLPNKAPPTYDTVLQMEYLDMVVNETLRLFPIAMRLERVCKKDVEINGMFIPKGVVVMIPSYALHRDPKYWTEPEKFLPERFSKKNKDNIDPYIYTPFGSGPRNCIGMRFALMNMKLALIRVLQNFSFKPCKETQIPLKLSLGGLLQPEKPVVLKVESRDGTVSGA

Compound: CC1(C)Oc2ncnc(N)c2N=C1c1ccc(C23CCC(CC(=O)O)(CC2)CC3)cc1
- half-life [1]: 8.6 h
- half-life [2]: 13 h
- Papp B→A at 10 µM [3]: 26 ×10⁻⁶ cm/s
- Activity (Rattus norvegicus [4]): 57%
- logD [5]: 1.9
- Papp A→B at 10 µM [6]: 18 ×10⁻⁶ cm/s
- inhibition [7]: 0%
- IC50 [8]: 9 nM
- clearance [9]: 3.3 mL/min/kg
- Activity (Rattus norvegicus [10]): 54%
- Vd [11]: 0.7 L/kg
- Stability [12]: 82%
- IC50 (HuTu80): 3 nM
- Vd [13]: 0.88 L/kg
- inhibition at 30 µM (CYP1A2): < 25%
- half-life [14]: 9.5 h
- half-life [15]: 5.4 h
- inhibition at 30 µM (CYP3A4): < 25%
- inhibition at 30 µM (CYP2C9): < 25%
- Stability (Hepatocyte): 17%
- Activity (Rattus norvegicus [16]): 72%
- inhibition at 30 µM (CYP2D6): < 25%
- Activity (Rattus norvegicus [17]): 57%
- Stability [18]: 15%
